NSD2 HMT inh – NSD2 histone methyltransferase inhibitors, primary screen, biochemical, AlphaScreen, single concentration, set 2; hit rate 0.54% among 310,000; AID 743445, 2014; Histone-lysine N-methyltransferase NSD2 (Homo sapiens), O96028; NSD2 peptide methylation, 120 min; inhibition, % at 12.5 µM; in the data active = inhibition above about 50%
LEDGF integ inh – blockers of LEDGF/p75-dependent integrase strand transfer – biochemical, TR-FRET, high throughput, primary screen | hit rate 0.64% among 370,000 | inhibition, % at 3.7 µM | HIV-1 integrase (with human LEDGF/p75) | TR-FRET IN-LEDGF/p75 DNA integration, Eu/Cy5;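 active = inhibition above the screen-wide mean plus 3 SD, cut at about 13% in these data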;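 also: signal is the Cy5 over europium emission ratio at 671 and 618 nm; 0% = plate median of compound wells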
Casp6 inh – human caspase-6 inhibitors, primary screen, biochemical, VEID-R110 fluorescence, single point, set 2; P55212; purified caspase-6, Z-VEID-R110 cleavage fluorescence; inhibition, % at 12.5 µM; hit rate 0.53% among 350,000; AID 686996, 2013;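 active = mean inhibition across replicates at least about 35%, with every replicate also reaching that limit, limit read from the data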;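 also: 0% = median of neutral control wells and 100% = no fluorescence left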
TDP2 absorb – human TDP2 enzyme inhibitors, primary screen, biochemical, epi absorbance, recombinant enzyme; hit rate 0.34% among 370,000; inhibition, % at 12.8 µM; Tyrosyl-DNA phosphodiesterase 2 (Homo sapiens), O95551; AID 720702, 2013; T5PNP hydrolysis, p-nitrophenol absorbance 415 nm;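 active = inhibition above the mean of all tested compounds plus 3 SD, set per campaign, cut at about 25% in these data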;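 also: 0% = DMSO with enzyme and 100% = buffer with substrate but no TDP2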
Target sequence (O95551 whole entry, looked up): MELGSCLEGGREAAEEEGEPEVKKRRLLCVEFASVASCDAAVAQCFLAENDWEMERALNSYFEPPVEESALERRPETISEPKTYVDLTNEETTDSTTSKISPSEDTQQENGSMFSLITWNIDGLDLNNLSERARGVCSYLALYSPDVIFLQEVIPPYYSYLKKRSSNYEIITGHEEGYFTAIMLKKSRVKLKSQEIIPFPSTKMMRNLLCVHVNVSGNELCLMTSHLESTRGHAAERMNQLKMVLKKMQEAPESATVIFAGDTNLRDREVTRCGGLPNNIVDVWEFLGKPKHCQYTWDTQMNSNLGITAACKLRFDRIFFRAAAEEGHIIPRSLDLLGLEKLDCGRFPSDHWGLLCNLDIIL
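Incubation: 2 h at 37 °C; Test system: recombinant human TDP2; Quantity: enzyme 120 nM; Read-out basis: percent inhibition; Medium: 50 mM Tris-HCl pH 7.5 with Mg2+, KCl, DTT, BSA; Repeats: single replicate; Compound: 12.8 µM single point, 1% DMSO; Signal: epi absorbance; Reagent: 5 mM T5PNP chromogenic substrate; Benchmarks: no-enzyme high, DMSO-plus-enzyme low.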
UCH37 inh – inhibitors of human UCH37 deubiquitinase, primary screen, biochemical, Ub-AMC cleavage, fluorescence | Ubiquitin carboxyl-terminal hydrolase isozyme L5 (Homo sapiens), Q9Y5K5 | purified proteasome/UCH37 | inhibition, % (concentration not given with the values) | hit rate 0.33% among 330,000 | AID 588478, 2011;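 active = mean inhibition over replicate wells above about 20%, limit read from the data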;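 also: 0% = compound-free wells with enzyme and 100% = wells lacking proteasome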
Target sequence (Q9Y5K5 whole entry, looked up): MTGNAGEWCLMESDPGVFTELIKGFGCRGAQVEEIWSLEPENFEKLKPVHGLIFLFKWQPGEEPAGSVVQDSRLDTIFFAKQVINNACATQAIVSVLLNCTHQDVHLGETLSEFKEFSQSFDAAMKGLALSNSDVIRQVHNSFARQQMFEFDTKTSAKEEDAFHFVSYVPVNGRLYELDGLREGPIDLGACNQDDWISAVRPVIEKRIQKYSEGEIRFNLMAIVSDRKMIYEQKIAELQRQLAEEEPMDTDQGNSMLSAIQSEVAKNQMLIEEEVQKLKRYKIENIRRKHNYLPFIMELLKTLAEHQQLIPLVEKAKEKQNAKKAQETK
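Test system – human UCH37 enzyme supplied as purified proteasome complex · Incubation – 30 min preincubation with enzyme, 25 min cleavage at room temperature · Detection – AMC fluorescence from Ub-AMC cleavage, excitation 355 nm, emission 460 nm · Benchmarks – no-proteasome wells (full inhibition) and compound-free wells (no inhibition)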
Numbers without * were called inactive; · = not tested or not shown; ! = a repeat was not active. The list is not random: actives were taken first. Their share in the collection is about 1.3%.

SMILES	NSD2 HMT inh	LEDGF integ inh	Casp6 inh	TDP2 absorb	UCH37 inh
COc1cc(C=NNc2ncc(C(F)(F)F)cc2Cl)cc(OC)c1O	·	·	·	·	6.3
CC(O)(c1ccccc1)c1nc(-c2cccc(C(=O)O)c2)cs1 (configuration not stated)	-1.0	0.3	1.0	-9.2	·
O=C(Nc1cccc(Br)c1)C1CCCC1	-0.1	-5.6	-2.4	-9.9	4.1
COc1ccc(C(=O)Cn2cnc3ccccc3c2=O)c(OC)c1	·	2.6	2.2	5.0	4.5
O=C(O)c1cc(O)c2c(c1)C(=O)c1cccc(O)c1C2=O	·	4.2	39.9*	0.0	·
Cc1cccc(OCC(=O)Nc2ccc(C(=O)c3ccc(C(=O)O)cc3)cc2)c1	2.6	3.2	3.5	6.5	34.7*
O=C(NCCCN1CCOCC1)C(=O)NN=Cc1ccccc1O	·	·	·	·	4.2
Cc1c(C(=O)N2CCCC2)oc2ccc(Br)cc12	-6.1	-0.5	39.1*	4.3	2.2
COc1ccc(C(C)=NNC2=NCCN2)cc1Cl	·	·	·	·	3.2
CN(C)C(=S)Nn1c(-c2ccccc2)nc2ccccc2c1=O	-5.3	-3.7	-1.4	-0.6	25.1*
Cc1ccc(C(=O)O)cc1[N+](=O)[O-]	·	2.4	-3.6	-2.9	4.4
CCOC(=O)C1=C(O)/C(=C/c2ccc(OCC(=O)O)c(OCC)c2)SC1=Nc1ccc(C)cc1	10.1	-2.6	14.1	-9.6	8.3
Cc1cccc(/C=C2/Sc3ccc(C(=O)NCCN4CCCC4)cc3NC2=O)c1	24.5	-9.0	-75.9	-13.4	7.2
CCS(=O)(=O)N1CCCC(C(=O)NCC2CCCO2)C1 (configuration not stated)	-2.5	-0.7	·	4.1	31.4*
CCN=C1S/C(=C/c2ccc(-c3ccc(Cl)cc3C(=O)O)o2)C(=O)N1CC	-3.3	3.6	35.9*	-7.0	-2.3
CCOc1cc(N2CCOCC2)c(OCC)cc1NS(=O)(=O)c1cc(NC(C)=O)ccc1OC	13.7	-4.7	36.7*	11.0	2.6
Cc1ccccc1-n1c(SCC(=O)NN=C/C=C/c2ccccc2[N+](=O)[O-])nc2ccccc2c1=O	·	·	·	·	7.9
Fc1ccc(COc2ccc(Cl)cc2C=NNc2nc(N3CCCC3)nc(N3CCCC3)n2)cc1	·	·	·	·	3.6
O=C(NC[C@@H]1CC[C@@H]2[C@@H](CN2S(=O)(=O)c2ccccc2[N+](=O)[O-])O1)C1CCOCC1	·	·	53.5*	·	·
Cc1cccc(OCC(=O)Nc2cc(C)on2)c1	-0.9	0.8	·	2.5	33.6*
COc1cc(C(=O)Nc2ccccc2NC(=O)c2cc(OC)c(OC)c(OC)c2)cc(OC)c1OC	-0.1	1.8	2.4	-4.2	-2.0
Cc1ccc(-c2nn(-c3ccccc3)cc2/C=C2\SC(=S)N(CC(=O)O)C2=O)cc1	·	-3.6	31.1	-4.4	21.4*
O=C1c2c(O)cccc2C(C2OC(CO)[C@@H](O)[C@H](O)[C@H]2O)c2cc(CO)cc(O)c21 (some centres not stated)	·	2.4	3.4	0.4	4.0
Cc1cc(C)c2c(c1)NC(C(=O)O)C1CC=CC21 (configuration not stated)	31.0	31.2*	64.1*	7.5	-0.7
O=C(C[C@H]1C=C[C@H](NC(=O)c2ccccc2)[C@H](CO)O1)NCCc1ccncc1	·	·	41.0*	·	·
SMILES	NSD2 HMT inh	LEDGF integ inh	Casp6 inh	TDP2 absorb	UCH37 inh
CCOCCOc1cc(NCc2ccccc2)c2ncn(C(C)C)c2c1	·	4.7	41.1*	21.8	1.0
Cc1cc(S(=O)(=O)NC2CCCCC2)ccc1OCC(=O)N1CCOCC1	-0.1	·	0.0	·	6.4
Cc1ccc(C=NNC(=O)c2ccoc2C)o1	·	·	·	·	6.1
CN1CCN(C2=C(NS(=O)(=O)c3ccccc3)C(=O)c3ccccc3C2=O)CC1	48.3	·	·	·	11.7
CC(=O)c1cccc(NC(=O)CC2S/C(=N/N=Cc3ccccc3)NC2=O)c1 (configuration not stated)	·	·	·	·	4.5
COC(=O)c1ccc(NCN2C(=O)C3C4CCC(C4)C3C2=O)cc1 (configuration not stated)	-2.2	2.7	0.2	0.2	3.2
O=C1C=CC(n2cc(F)c(=O)[nH]c2=O)O1 (configuration not stated)	-0.7	2.1	36.2*	10.5	·
NC1=NC(=O)C(=Cc2ccccc2)S1	-2.2	2.3	1.1	-4.5	·
Cc1cc(O)c2c(c1)C(=O)c1cccc(O)c1C2=O	·	-2.8	4.1	11.4	·
Cc1ccc(S(=O)(=O)Nc2cccc3cccnc23)cc1	-2.4	-27.2	·	4.2	·
COc1ccc(Cn2c(C)nc3c(c2=O)c2nc4ccccc4nc2n3Cc2ccco2)cc1	·	13.5*	-4.8	0.1	-38.8
CCOc1cc(/C=C2\SC(=O)N(CC(=O)Nc3ccccc3F)C2=O)cc([N+](=O)[O-])c1O	7.5	-0.9	12.8	-5.5	22.9*
CC(=O)c1cccc2c(O)c(C3=Nc4ccccc4C3=O)[nH]c12	37.1	-3.8	·	8.3	28.1*
CCCC[n+]1ccn(C2=C([O-])c3ccccc3C(=O)/C2=N\S(=O)(=O)c2ccc(Br)cc2)c1	31.1	2.6	0.6	3.2	19.3
O=C1c2cccnc2C(=O)N1Cc1ccccc1	·	2.1	2.6	-5.9	2.3
CC1=C(/C=C/C(C)=C/C=C/C(C)=C/CO)C(C)(C)CCC1	·	2.5	4.7	-9.9	78.4*
O=C(NCc1ccco1)C1Cc2ccccc2CN1S(=O)(=O)c1ccccc1F (configuration not stated)	·	14.0*	·	-12.4	2.8
O=C(O)c1ccc(N/N=C/C=C/c2ccc([N+](=O)[O-])o2)cc1	·	8.6	75.0*	-2.6	·
COc1ccc(NC(=S)NCCc2ccccc2)c(C)c1	0.3	0.6	36.4*	9.6	2.2
COc1ccc(-n2c(C)c(C(C)=O)c(C(C)=O)c2C)cc1	2.0	-2.0	38.7*	-1.4	3.7
O=C(N/N=C/c1ccc([N+](=O)[O-])o1)C1CC1	4.7	-4.1	41.9*	-7.8	·
O=C(NN=Cc1ccc(Cl)c([N+](=O)[O-])c1)c1cc(-c2ccc3c4c(cccc24)CC3)n[nH]1	·	·	·	·	5.5
COc1ccc(C(=O)Nc2ccc(NC(=O)c3ccco3)cc2)cc1	-0.4	4.1	-4.5	2.9	-6.9
COC(=O)C[C@H]1C[C@@H]2c3cc(NC(=O)Cc4ccncc4)ccc3O[C@@H]2[C@@H](CO)O1	·	·	-0.7	·	·

High-throughput results from PubChem.
